Experimental data from PubChem BioAssay AID652250 (Vanderbilt Specialized Chemistry Center, 2013).
Activity calls are given as the source filed them.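 How the source made its calls: active means compounds leaving under half of the peptide-driven platelet calcium rise; inactive means the rest.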

Target: Proteinase-activated receptor 4 (Homo sapiens) (UniProt Q96RI0)
Assay: inhibition of PAR4-AP calcium signal – cell-based, single concentration, washed platelets, Fluo4 calcium (AID 652250)
Details: PAR4-AP calcium Fluo4 fluorescence; for % of max PAR4-AP calcium response: at 10 µM, stronger effect = lower value
Procedure, shortened: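 Assay system: Fluo4-AM-loaded washed human platelets / Quantity: 10^8 platelets/mL / Detection: fluorescence at 480/540 nm, 1 s intervals / Also added: 80 µM PAR4-AP / Benchmarks: PAR4-AP-stimulated DMSO control (100%) / Replicates: triplicate wells / Read-out: peak minus basal RFU as % of per-donor DMSO control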

Proteinase-activated receptor 4 (Homo sapiens), sequence (Q96RI0 whole entry, looked up): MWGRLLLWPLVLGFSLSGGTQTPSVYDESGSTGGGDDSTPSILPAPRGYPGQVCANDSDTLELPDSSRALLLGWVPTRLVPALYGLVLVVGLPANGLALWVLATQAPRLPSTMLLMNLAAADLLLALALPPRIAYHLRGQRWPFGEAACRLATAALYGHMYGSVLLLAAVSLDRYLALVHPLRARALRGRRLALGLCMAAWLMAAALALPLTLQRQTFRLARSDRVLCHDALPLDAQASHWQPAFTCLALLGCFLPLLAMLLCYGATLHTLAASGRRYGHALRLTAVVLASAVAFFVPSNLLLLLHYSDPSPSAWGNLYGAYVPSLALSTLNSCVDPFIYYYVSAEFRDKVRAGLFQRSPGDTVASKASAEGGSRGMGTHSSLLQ

% of max PAR4-AP calcium response | IC50 [µM] | Structure (SMILES)
 | 10 | Fc1ccc(-c2cn(Cc3ccccc3)c3ccccc23)cn1
inactive |  | CN(C)c1ccc(-c2cn(Cc3ccccc3)c3ccccc23)cn1
inactive |  | Cn1cc(-c2cn(Cc3ccccc3)c3ccccc23)cn1
inactive |  | Cn1cc(CC(=O)N2CCN(c3ccc([N+](=O)[O-])cc3)CC2)c2ccccc21
inactive |  | c1ccc(Cn2cc(-c3cncnc3)c3ccccc32)cc1
inactive |  | O=C(c1cn(CCOc2ccccc2F)c2ccccc12)C(F)(F)F
inactive |  | O=C(CCc1cn(Cc2ccccc2)c2ccccc12)NCCN1CCOCC1
inactive |  | CC(=O)n1cc(C(C[N+](=O)[O-])SCc2ccccc2)c2ccccc21 (stereo not given)

More lines, now with the values behind:

Structure (SMILES) | % of max PAR4-AP calcium response | IC50 [µM]
Cc1c(C)n(C(=O)CSc2ncccn2)c2ccccc12 | inactive | 
CC1CCCCN1C(=O)Cn1cc(C(=O)C(F)(F)F)c2ccccc21 (stereo not given) | inactive | 
COc1ccc(-n2nc(C(=O)Nc3cccc(C)n3)c3c4ccccc4n(C)c3c2=O)cc1Cl | inactive | 
CCn1c(C(=O)O)c(CC(=O)N(C)c2ccc(F)cc2)c2ccccc21 | inactive | 
COc1ccc(Nc2ncnc3c2c(-c2ccccc2)cn3-c2ccc(Br)cc2)cc1OC | 38.7% | 
CCCNc1ncnc2c1c(-c1ccccc1)cn2-c1ccccc1 | inactive | 
COc1ccc(C)cc1NC(=O)Cc1cn(C)c2ccccc12 | inactive | 
COCCCNC(=O)Cn1cc(C(=O)C(F)(F)F)c2ccccc21 | inactive | 
O=C(N/N=C/c1ccncc1)c1ccn(Cc2ccc(Cl)cc2Cl)n1 | inactive | 
COc1ccc(OC)c(CNC(=O)CCCc2cn(C)c3ccccc23)c1 | inactive | 
Cc1ccc(-n2cc(-c3ccccc3)c3c(NCc4ccc5c(c4)OCO5)ncnc32)cc1Cl | inactive | 
COc1ccc(-c2cn(Cc3cccc(F)c3)c3ccccc23)cn1 |  | 3.85
COc1ccccc1NS(=O)(=O)c1ccc(NC(=O)c2ccc3c(c2)c(C)c(C)n3C)cc1 | inactive | 
Clc1ccc(-n2cc(-c3ccccc3)c3c(NCc4cccs4)ncnc32)cc1 | inactive | 
O=C(Cn1cc(C(=O)C(F)(F)F)c2ccccc21)N1CCCC1 | inactive | 
O=C(c1cn(Cc2ccc(F)cc2)c2ccccc12)C(F)(F)F | inactive | 
NS(=O)(=O)c1ccc(CCNc2ncnc3c2c(-c2ccccc2)cn3-c2cccc(Cl)c2)cc1 | inactive | 
